This note sets out measurements from ChEMBL document CHEMBL4266053, “Puromycins B-E, Naturally Occurring Amino-Nucleosides Produced by the Himalayan Isolate Streptomyces sp. PU-14G” (J Nat Prod, 2018).

Assay [1] concerns PC-3. As to the kind of experiment: Cytotoxicity against human PC3 cells assessed as decrease in cell viability at 100 uM after 48 hrs. It is filed as functional, cell-based. The method, boiled down:
(§1)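 Cell viability measured in triplicate after 48 h exposure to a single 100 μM concentration. Actinomycin D served as the positive control.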

Assay [2] concerns A549. Put plainly: Cytotoxicity against human A549 cells assessed as decrease in cell viability at 100 uM after 48 hrs. It is filed as functional, cell-based. The method, boiled down:
as §1

The next assay deals with Staphylococcus aureus. As to the kind of experiment: Antibacterial activity against Staphylococcus aureus ATCC 6538 after 16 to 48 hrs. The assay is classed as functional. The procedure, abridged: (§2)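 Bacterial MIC assay run in triplicate and read after 16−48 h incubation. Kanamycin and ampicillin served as positive controls.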
The next assay relates to Micrococcus luteus. Put plainly: Antibacterial activity against Micrococcus luteus NRRL B-287 after 16 to 48 hrs. The assay is classed as functional. The procedure, abridged:
as §2

For another assay, the system named is Bacillus spizizenii. Put plainly: Antibacterial activity against Bacillus subtilis ATCC 6633 after 16 to 48 hrs. It is filed as functional. The procedure, abridged: as §2
For a further assay, the system named is Mycolicibacterium aurum. As to the kind of experiment: Antimycobacterial activity against Mycobacterium aurum ATCC 23366 after 16 to 48 hrs. It is filed as functional. The procedure, abridged:
as §2

Assay [3] has as its system A549. As to the kind of experiment: Cytotoxicity against human A549 cells assessed as decrease in cell viability after 48 hrs. The assay is classed as functional, cell-based. The settings on record: A549, 48 h. The method, boiled down:
(§3)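 Human cancer cell line viability assay run in triplicate with 48 h compound exposure. IC50 derived from viability data. Actinomycin D served as the positive control.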

Assay [4] concerns PC-3. Put plainly: Cytotoxicity against human PC3 cells assessed as decrease in cell viability after 48 hrs. The settings on record: PC-3, 48 h. The assay is classed as functional, cell-based. The procedure, abridged:
as §3

Values after ≈ are worked out from the molar mass of the structure shown. Active and inactive are the calls of the source. The calls are words filed in the database; no cut-off is given here.

Consider `CC(=O)N[C@H]1[C@@H](O)[C@H](n2cnc3c(N(C)C)ncnc32)O[C@@H]1CO`, for which the outcome in the assay on PC-3 [1] and in the assay with A549 [2] was Active.

Usually MIC stands for the lowest concentration that inhibits growth of the organism. Higher therefore signals a less susceptible organism. As usually defined, the IC50 is the point on the concentration scale where inhibition reaches its midpoint. For the compound `COc1ccc(C[C@H](N)C(=O)N[C@H]2[C@@H](O)[C@H](n3cnc4c(N(C)C)ncnc43)O[C@@H]2CO)cc1` [PUROMYCIN], the MIC in the assay with Staphylococcus aureus, against Micrococcus luteus, in the assay on Bacillus spizizenii and in the assay with Mycolicibacterium aurum was 4 to 30 µM (≈ 1.89 to 14.1 µg/mL) throughout. Also, the IC50 in the assay with A549 [3] and in the assay with PC-3 [4] was 300 nM in each case.

In the case of `COc1ccc(C[C@H](NC(C)=O)C(=O)N[C@H]2[C@@H](O)[C@H](n3cnc4c(N(C)C)ncnc43)O[C@@H]2CO)cc1`, the result in the assay with PC-3 [1] and in the assay with A549 [2] was Active.

Turning to `COc1ccc(C[C@H](O)C(=O)N[C@H]2[C@@H](O)[C@H](n3cnc4c(N(C)C)ncnc43)O[C@@H]2CO)cc1`, the outcome in the assay with PC-3 [1] and in the assay with A549 [2] was Active.

For `CC(=O)N[C@@H](CC(C)C)C(=O)N[C@H]1[C@@H](O)[C@H](n2cnc3c(N(C)C)ncnc32)O[C@@H]1CO`, the outcome in the assay with PC-3 [1] and in the assay with A549 [2] was Active.
